# Laboratory results: ChEMBL document CHEMBL4130383, “Hydroxy-substituted trans-cinnamoyl derivatives as multifunctional tools in the context of Alzheimer's disease” (Eur J Med Chem, 2017)
# Calls of active or inactive are those of the source. The rule behind the calls is not given here.
# Key:
# [1] = target: T1, Amyloid-beta precursor protein (Homo sapiens, UniProt P05067); test: Inhibition of self-induced amyloid beta (1 to 42) (unknown origin) aggregation by thioflavin T-based fluorometric assay
# Outline: (§1)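 HFIP-pretreated Aβ42 stock at 500 μM in CH3CN/0.3 mM Na2CO3/250 mM NaOH, diluted to 50 μM in 10 mM phosphate buffer pH 8.0 with 10 mM NaCl. Incubated at 30 °C with or without inhibitor at 50 μM (1:1 ratio); inhibitor blanks included. ThT fluorescence gave % inhibition. IC50 from concentrations giving 20–80% inhibition.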
# [2] = Antioxidant activity assessed as inhibition rate constant for auto-oxidation of cumene initiated by AIMN in PhCl at 30 degC; assay type: functional
# Outline: (§2)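 Oxygen-uptake measurement in a two-channel differential pressure apparatus. Air-saturated cumene (3.6 M) in chlorobenzene (1:1 v/v) with AIBN 0.05 M as thermal initiator, equilibrated against a reference solution holding excess 2,2,5,7,8-pentamethyl-6-chromanol. Antioxidant injected once O2 consumption was constant. k_inh fitted from the uninhibited and inhibited O2-consumption slopes.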
# [3] = target: T2, Glycogen synthase kinase-3 beta (Homo sapiens, UniProt P49841); test: Inhibition of GSK3beta (unknown origin) at 50 uM using GSM substrate after 30 mins by Kinase-Glo reagent based luminescence assay relative to control
# Outline: (§3)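 Buffer: 50 mM HEPES, 1 mM EDTA, 1 mM EGTA, 15 mM Mg acetate, pH 7.5. Enzyme 20 ng per well, GSM substrate 25 μM, ATP 1 μM, DMSO ≤1%. Incubated 30 min at 30 °C, then stopped with Kinase-Glo; luminescence read after 10 min. Activity normalised between no-inhibitor and […] total-inhibition controls. Single-point screen at 50 μM; IC50 by linear regression. Mean of two experiments, each in duplicate.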
# Target sequence in this assay (P49841 whole entry, looked up): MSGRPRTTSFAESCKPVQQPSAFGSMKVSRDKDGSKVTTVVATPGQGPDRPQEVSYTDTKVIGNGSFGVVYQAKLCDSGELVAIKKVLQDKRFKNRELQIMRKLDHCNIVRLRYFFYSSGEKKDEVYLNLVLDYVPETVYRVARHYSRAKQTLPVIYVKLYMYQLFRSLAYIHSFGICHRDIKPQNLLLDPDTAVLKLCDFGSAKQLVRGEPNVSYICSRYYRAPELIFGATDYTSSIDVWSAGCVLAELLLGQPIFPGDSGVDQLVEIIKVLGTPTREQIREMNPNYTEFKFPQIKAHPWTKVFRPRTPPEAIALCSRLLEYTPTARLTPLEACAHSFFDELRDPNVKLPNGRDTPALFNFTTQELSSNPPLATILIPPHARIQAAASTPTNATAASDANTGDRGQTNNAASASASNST
# Cortical neurone [4] = test: Cytotoxicity against Sprague-Dawley rat primary cortical neurons assessed as reduction in cell viability up to 50 uM after 24 hrs by MTT assay; assay type: cell-based
# Outline: (§4)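 Immature E17 primary cortical neurons plated at 10^6 cells/ml. At DIV1, rinsed and given increasing compound concentrations, with or without 5 mM glutamate added at the same time. Viability by MTT after 24 h, across three neuronal preparations. Two-way ANOVA with Bonferroni post hoc test.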
# [5] = Metal chelating activity assessed as compound-Cu2+ complex formation at 7.5 uM in presence of 0.5 to 2 equiv of Cu2+ by UV-Visible differential spectroscopic method
# Outline: (§5)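 Stock solutions: 1 mM ligand and 1 mM CuCl2 in methanol, N2-purged. Fixed ligand (5–15 μM) titrated with CuCl2 up to 3 equivalents, deoxygenated, scanned 200–600 nm at room temperature in a 10 mm quartz cuvette against methanol. Ligand-only and metal-only spectra subtracted to give differential spectra, followed at 460 and 374 nm.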
# [6] = Passive permeability of the compound at 100 uM after 6 hrs by PAMPA
# Cortical neurone [7] = test: Neuroprotective activity against glutamate-induced oxidative stress in Sprague-Dawley rat primary cortical neurons assessed as reduction in cell death at 12.5 to 50 uM after 24 hrs by MTT assay; assay type: functional, cell-based; conditions: prague-Dawley; outline: as §4
# [8] = Antioxidant activity in pH 7.4 phosphate buffer assessed as inhibition rate constant for auto-oxidation of THF initiated by AAPH at 30 degC
# [9] = target: T1, Amyloid-beta precursor protein; test: Inhibition of self-induced amyloid beta (1 to 42) (unknown origin) aggregation by thioflavin T-based fluorometric assay relative to control; conditions: concentration not given here; outline: as §1
# [10] = target: T3, Protein-glutamine gamma-glutamyltransferase (Homo sapiens, UniProt P21980); test: Inhibition recombinant human TG2 using N-CbzGlu(gamma-p-nitrophenylester)Gly as substrate after 10 mins
# T3 sequence (P21980 whole entry): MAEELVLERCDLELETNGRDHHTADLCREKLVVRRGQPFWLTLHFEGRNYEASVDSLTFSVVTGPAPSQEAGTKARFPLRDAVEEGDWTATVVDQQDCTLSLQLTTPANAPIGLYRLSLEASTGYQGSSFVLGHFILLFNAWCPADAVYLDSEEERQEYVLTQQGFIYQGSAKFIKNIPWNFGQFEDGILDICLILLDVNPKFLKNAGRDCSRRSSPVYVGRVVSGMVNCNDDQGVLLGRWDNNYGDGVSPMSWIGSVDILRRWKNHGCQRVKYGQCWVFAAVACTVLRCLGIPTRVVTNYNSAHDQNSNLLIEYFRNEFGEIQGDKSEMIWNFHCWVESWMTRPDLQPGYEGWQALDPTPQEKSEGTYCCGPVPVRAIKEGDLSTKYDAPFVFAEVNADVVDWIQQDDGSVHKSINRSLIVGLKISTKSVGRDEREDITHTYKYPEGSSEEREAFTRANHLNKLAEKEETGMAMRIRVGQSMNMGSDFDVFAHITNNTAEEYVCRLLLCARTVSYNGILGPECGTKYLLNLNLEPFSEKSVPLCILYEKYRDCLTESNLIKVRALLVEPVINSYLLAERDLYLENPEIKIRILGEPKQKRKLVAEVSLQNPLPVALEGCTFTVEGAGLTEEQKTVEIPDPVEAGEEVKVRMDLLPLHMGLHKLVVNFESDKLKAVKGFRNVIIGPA
# [11] = target: Luciferin 4-monooxygenase (Photinus pyralis) (UniProt P08659); test: Inhibition of firefly luciferase activity up to 3 mM after 30 mins by luminescence assay
# Outline: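 Luciferase interference check: the Kinase-Glo luminescence read-out was run without GSK-3β, with compound up to 3 mM.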
# [12] = target: T1, Amyloid-beta precursor protein; test: Inhibition of self-induced amyloid beta (1 to 42) (unknown origin) aggregation at 50 uM by thioflavin T-based fluorometric assay relative to control; outline: as §1
# [13] = Antioxidant activity assessed as inhibition of auto-oxidation of cumene initiated by AIMN in PhCl at 30 degC relative to ethyl ferulate; assay type: functional; conditions: for inhibition: dose or concentration not given here; outline: as §2
# [14] = Metal chelating activity assessed as compound-Cu2+ complex formation at 7.5 uM by UV-Visible differential spectroscopic method; outline: as §5
# [15] = target: T2, Glycogen synthase kinase-3 beta; test: Inhibition of GSK3beta (unknown origin) using GSM substrate after 30 mins by Kinase-Glo reagent based luminescence assay; outline: as §3
# Target sequence in this assay (P49841 whole entry): as the sequence (P49841 whole entry, looked up) above
# [16] = Antioxidant activity assessed as inhibition of auto-oxidation of cumene initiated by AIMN in PhCl at 30 degC relative to caffeic acid; assay type: functional; outline: as §2
# [17] = Pro-oxidant activity in water assessed as auto-oxidation initiated by Cu+/Cu2+ couple in presence of H2O2; assay type: toxicity; conditions: buffer
# T1 sequence (P05067 whole entry): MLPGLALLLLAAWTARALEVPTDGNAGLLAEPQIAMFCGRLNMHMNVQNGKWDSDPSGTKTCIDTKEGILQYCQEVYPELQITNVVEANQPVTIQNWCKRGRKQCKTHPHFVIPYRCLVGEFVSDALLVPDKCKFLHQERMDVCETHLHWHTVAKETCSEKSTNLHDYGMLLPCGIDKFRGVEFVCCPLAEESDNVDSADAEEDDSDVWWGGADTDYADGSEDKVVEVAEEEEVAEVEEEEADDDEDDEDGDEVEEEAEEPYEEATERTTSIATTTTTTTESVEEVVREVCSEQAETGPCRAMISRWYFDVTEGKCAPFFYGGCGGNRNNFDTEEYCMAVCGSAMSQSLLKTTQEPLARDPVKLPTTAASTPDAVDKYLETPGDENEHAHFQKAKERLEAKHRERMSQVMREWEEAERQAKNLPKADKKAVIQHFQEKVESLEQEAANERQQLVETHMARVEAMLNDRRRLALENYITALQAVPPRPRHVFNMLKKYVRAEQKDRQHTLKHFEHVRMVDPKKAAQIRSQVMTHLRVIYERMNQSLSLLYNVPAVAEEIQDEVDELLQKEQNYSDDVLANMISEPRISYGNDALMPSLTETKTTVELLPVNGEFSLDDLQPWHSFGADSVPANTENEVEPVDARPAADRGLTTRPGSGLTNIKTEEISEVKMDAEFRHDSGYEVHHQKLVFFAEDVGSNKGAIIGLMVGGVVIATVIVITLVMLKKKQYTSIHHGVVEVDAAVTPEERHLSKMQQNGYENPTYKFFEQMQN
# Luciferin 4-monooxygenase (Photinus pyralis), sequence (P08659 whole entry): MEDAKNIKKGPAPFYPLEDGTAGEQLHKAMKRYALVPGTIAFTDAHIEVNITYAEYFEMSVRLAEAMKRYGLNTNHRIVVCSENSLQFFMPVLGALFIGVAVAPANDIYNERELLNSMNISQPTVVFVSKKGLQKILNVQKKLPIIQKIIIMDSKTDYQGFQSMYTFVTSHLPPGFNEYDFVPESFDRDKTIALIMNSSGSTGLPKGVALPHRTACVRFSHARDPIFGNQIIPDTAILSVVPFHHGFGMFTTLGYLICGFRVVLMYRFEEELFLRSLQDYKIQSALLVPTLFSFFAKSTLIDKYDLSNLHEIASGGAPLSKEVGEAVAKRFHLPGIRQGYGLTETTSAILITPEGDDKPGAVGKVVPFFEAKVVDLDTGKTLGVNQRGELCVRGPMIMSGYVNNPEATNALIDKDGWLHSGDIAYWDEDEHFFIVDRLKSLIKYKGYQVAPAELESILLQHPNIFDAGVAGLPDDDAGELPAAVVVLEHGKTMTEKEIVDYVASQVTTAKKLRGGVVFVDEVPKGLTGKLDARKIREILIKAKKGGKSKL
Structure (SMILES),IC50 [1] [µM],K [2],inhibition [3] [%],IC50 [10] [µM],inhibition [12] [%],also measured
O=C(O)/C=C/c1cccc(O)c1,> 100,–,–,–,–,–
CCOC(=O)/C=C/c1ccc(O)c(OC)c1,–,4.6 ×10³ /M/s,21.4,–,–,–
O=C(/C=C/c1ccc(O)c(O)c1)c1cccnc1,9,6.8 ×10⁵ /M/s,100,1000,91.5,"Activity (Cortical neurone [4]): Non-Toxic; Activity [5]: Active; Papp at 6 h, 100 µM [6]: 5.5 ×10⁻⁶ cm/s; Activity (Cortical neurone [7]): Active; K [8]: 3.2 ×10⁵ /M/s; inhibition [9]: 20 to 80%; inhibition [11]: inactive; fold change (FC) [13]: 150; Activity [14]: Active; IC50 [15]: 24.4 µM; fold change (FC) [16]: > 2; Activity [17]: Not Active"
COc1cc(/C=C/C(=O)O)ccc1O [FERULATE],> 100,–,–,–,–,–
O=C(O)/C=C/c1ccc(O)c(O)c1,–,2.9 ×10⁵ /M/s,–,–,–,–
OCCc1ccc(O)c(O)c1,–,8 ×10⁵ /M/s,–,–,–,–
O=c1c(O)c(-c2ccc(O)c(O)c2)oc2cc(O)cc(O)c12,–,5 ×10⁵ /M/s,–,–,–,–
C=CCSC(=O)/C=C/c1ccc(O)c(O)c1,12.5,–,–,–,–,–
O=C(/C=C/c1cccc(O)c1)c1cccnc1,–,1.5 ×10³ /M/s,43.5,266,5.8,"Papp at 6 h, 100 µM [6]: 6.5 ×10⁻⁶ cm/s"
COc1cc(/C=C/C(=O)c2cccnc2)ccc1O,–,7.1 ×10³ /M/s,37.2,688,17.5,"Papp at 6 h, 100 µM [6]: 9.9 ×10⁻⁶ cm/s; inhibition [13]: 54%"
CCOc1cc(/C=C/C(=O)c2cccnc2)ccc1O,–,6.1 ×10³ /M/s,39.5,484,18.8,inhibition [13]: 33%
O=C(/C=C/c1ccc(O)cc1)c1cccnc1,–,5.7 ×10³ /M/s,25.2,> 2000,21.5,–
